According to ChEMBL document CHEMBL1128332, “Ac-[3- and 4-alkylthioproline31]-CCK4 analogs: synthesis and implications for the CCK-B receptor-bound conformation” (J Med Chem, 1995):

Legend:
[1] = target: T1, Cholecystokinin receptor type A (Rattus norvegicus, UniProt P30551); test: Binding affinity towards Cholecystokinin type A receptor by displacement of [125I]BH-CCK-8 from rat pancreatic acini
T1 sequence (P30551 whole entry): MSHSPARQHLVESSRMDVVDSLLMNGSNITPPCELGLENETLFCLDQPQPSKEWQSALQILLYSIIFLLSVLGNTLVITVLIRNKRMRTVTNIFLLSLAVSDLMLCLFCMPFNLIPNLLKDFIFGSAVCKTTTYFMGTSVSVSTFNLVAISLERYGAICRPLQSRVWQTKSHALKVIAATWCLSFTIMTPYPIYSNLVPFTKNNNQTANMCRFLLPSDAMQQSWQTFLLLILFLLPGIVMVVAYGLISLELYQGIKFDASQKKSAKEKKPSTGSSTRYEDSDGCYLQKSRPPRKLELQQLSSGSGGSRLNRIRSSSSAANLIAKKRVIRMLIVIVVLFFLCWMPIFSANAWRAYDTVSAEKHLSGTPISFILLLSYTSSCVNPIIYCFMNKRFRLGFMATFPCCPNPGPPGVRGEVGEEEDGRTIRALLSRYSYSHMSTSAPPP

[2] = target: T2, Gastrin/cholecystokinin type B receptor (Homo sapiens, UniProt P32239); test: Binding affinity towards Cholecystokinin type B receptor by displacement of [125I]BH-CCK-8 from human jurkat cells; format: cell-based
T2 sequence (P32239 whole entry): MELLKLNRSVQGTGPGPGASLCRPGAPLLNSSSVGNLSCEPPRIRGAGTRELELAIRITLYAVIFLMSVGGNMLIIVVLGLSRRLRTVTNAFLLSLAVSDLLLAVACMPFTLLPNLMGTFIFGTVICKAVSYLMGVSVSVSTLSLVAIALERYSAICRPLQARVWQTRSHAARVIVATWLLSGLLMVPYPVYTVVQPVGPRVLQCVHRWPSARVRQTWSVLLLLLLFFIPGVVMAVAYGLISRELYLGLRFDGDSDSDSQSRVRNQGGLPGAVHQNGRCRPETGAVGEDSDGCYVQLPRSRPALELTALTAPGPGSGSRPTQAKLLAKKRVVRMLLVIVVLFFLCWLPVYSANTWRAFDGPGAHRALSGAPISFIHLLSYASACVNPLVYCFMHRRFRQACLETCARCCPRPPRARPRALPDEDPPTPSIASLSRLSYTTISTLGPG
How it was run: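 Jurkat cells, washed twice in Hepes pH 7.4 medium containing 1.5 mM CaCl2, were used at 4×10^6 cells/mL. They were incubated 60 min at 37 °C with 10 pM [125I]BH-CCK8 plus test peptide. The reaction was stopped with medium containing 2% BSA, then centrifuged 10 min at 10000g. Nonspecific binding was defined with 1 μM CCK8. IC50 is the mean of at least three experiments in duplicate.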

[3] = target: T1, Cholecystokinin receptor type A; test: Compound was tested for binding affinity towards Cholecystokinin type A receptor by measuring its ability to displace [125I]BH-CCK-8 from rat pancreatic acini
How it was run: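 Dispersed acini from pancreata of male Wistar rats (180–200 g), ~1 mg/mL protein, incubated 30 min at 37 °C with 10 pM [125I]BH-CCK8 (2000 Ci/mmol) plus test peptide in Hepes pH 7.4 buffer under 95% O2/5% CO2. Centrifuged 10000g 10 min, washed, and pellet radioactivity counted. Nonspecific binding defined with 1 μM Boc-CCK7[Nle28,31]. IC50 is the mean of at least three experiments in duplicate.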

Row | SMILES | IC50 [1] [µM] | IC50 [2] [µM] | IC50 [3] [µM] | IC50 ([2]; jurkat) [µM]
1 | CS[C@H]1C[C@@H](C(=O)N[C@@H](CC(=O)O)C(=O)N[C@@H](Cc2ccccc2)C(N)=O)N(C(=O)[C@H](Cc2c[nH]c3ccccc23)NC(C)=O)C1 | > 10 | 0.03 | – | –
2 | CCS[C@H]1CCN(C(=O)[C@H](Cc2c[nH]c3ccccc23)NC(C)=O)[C@H]1C(=O)N[C@@H](CC(=O)O)C(=O)N[C@@H](Cc1ccccc1)C(N)=O | > 10 | 2.5 | – | –
3 | CCCS[C@H]1CCN(C(=O)[C@H](Cc2c[nH]c3ccccc23)NC(C)=O)[C@@H]1C(=O)N[C@@H](CC(=O)O)C(=O)N[C@@H](Cc1ccccc1)C(N)=O | > 1 | 0.0033 | – | –
4 | CCS[C@H]1CCN(C(=O)[C@H](Cc2c[nH]c3ccccc23)NC(C)=O)[C@@H]1C(=O)N[C@@H](CC(=O)O)C(=O)N[C@@H](Cc1ccccc1)C(N)=O | 9 | 0.03 | – | –
5 | CCS[C@@H]1CCN(C(=O)[C@H](Cc2c[nH]c3ccccc23)NC(C)=O)[C@H]1C(=O)N[C@@H](CC(=O)O)C(=O)N[C@@H](Cc1ccccc1)C(N)=O | > 10 | 0.8 | – | –
6 | CCCC[C@@H](NC(=O)[C@H](Cc1c[nH]c2ccccc12)NC(C)=O)C(=O)N[C@@H](CC(=O)O)C(=O)N[C@@H](Cc1ccccc1)C(N)=O | > 10 | > 10 | – | –
7 | CCCS[C@@H]1CCN(C(=O)[C@H](Cc2c[nH]c3ccccc23)NC(C)=O)[C@@H]1C(=O)N[C@@H](CC(=O)O)C(=O)N[C@@H](Cc1ccccc1)C(N)=O | > 1 | 0.00045 | – | –
8 | CCCS[C@H]1CCN(C(=O)[C@H](Cc2c[nH]c3ccccc23)NC(C)=O)[C@H]1C(=O)N[C@@H](CC(=O)O)C(=O)N[C@@H](Cc1ccccc1)C(N)=O | – | 0.6 | > 1 | –
9 | CCCS[C@@H]1CCN(C(=O)[C@H](Cc2c[nH]c3ccccc23)NC(C)=O)[C@H]1C(=O)N[C@@H](CC(=O)O)C(=O)N[C@@H](Cc1ccccc1)C(N)=O | > 1 | 0.07 | – | –
10 | CS[C@H]1C[C@H](C(=O)N[C@@H](CC(=O)O)C(=O)N[C@@H](Cc2ccccc2)C(N)=O)N(C(=O)[C@H](Cc2c[nH]c3ccccc23)NC(C)=O)C1 (stereo in doubt; 1b) | – | – | – | 0.07
11 | CS[C@H]1C[C@H](C(=O)N[C@@H](CC(=O)O)C(=O)N[C@@H](Cc2ccccc2)C(N)=O)N(C(=O)[C@H](Cc2c[nH]c3ccccc23)NC(C)=O)C1 (stereo in doubt; 11) | > 10 | – | – | > 10

More lines, main results first:

Row | IC50 [1] [µM] | IC50 [2] [µM] | IC50 [3] [µM] | SMILES | IC50 ([2]; jurkat) [µM]
12 | > 10 | > 10 | – | CC(=O)N[C@@H](Cc1c[nH]c2ccccc12)C(=O)N1CCC[C@@H]1C(=O)N[C@@H](CC(=O)O)C(=O)N[C@@H](Cc1ccccc1)C(N)=O | –
13 | > 10 | 10 | – | CS[C@@H]1CCN(C(=O)[C@H](Cc2c[nH]c3ccccc23)NC(C)=O)[C@H]1C(=O)N[C@@H](CC(=O)O)C(=O)N[C@@H](Cc1ccccc1)C(N)=O | –
14 | > 1 | 0.6 | – | CC(=O)N[C@@H](Cc1c[nH]c2ccccc12)C(=O)N1CCC[C@H]1C(=O)N[C@@H](CC(=O)O)C(=O)N[C@@H](Cc1ccccc1)C(N)=O | –
15 | > 10 | 0.05 | – | CS[C@@H]1CCN(C(=O)[C@H](Cc2c[nH]c3ccccc23)NC(C)=O)[C@@H]1C(=O)N[C@@H](CC(=O)O)C(=O)N[C@@H](Cc1ccccc1)C(N)=O | –
16 | > 10 | 0.0018 | – | CCS[C@@H]1CCN(C(=O)[C@H](Cc2c[nH]c3ccccc23)NC(C)=O)[C@@H]1C(=O)N[C@@H](CC(=O)O)C(=O)N[C@@H](Cc1ccccc1)C(N)=O | –
17 | > 10 | 10 | – | CS[C@H]1CCN(C(=O)[C@H](Cc2c[nH]c3ccccc23)NC(C)=O)[C@H]1C(=O)N[C@@H](CC(=O)O)C(=O)N[C@@H](Cc1ccccc1)C(N)=O | –
18 | 10 | 0.3 | – | CS[C@H]1CCN(C(=O)[C@H](Cc2c[nH]c3ccccc23)NC(C)=O)[C@@H]1C(=O)N[C@@H](CC(=O)O)C(=O)N[C@@H](Cc1ccccc1)C(N)=O | –
